Experimental data from ChEMBL document CHEMBL3351394 (J Med Chem, 2014).

Key:
Bile acid receptor = target: T1, Bile acid receptor (Homo sapiens, UniProt Q96RI1); assay: Agonist activity at human FXR expressed in human HeLa cells assessed as receptor activation by BSEP promoter-driven firefly luciferase reporter gene assay; type: cell-based; conditions: read-out: EC50
T1 sequence (Q96RI1 whole entry): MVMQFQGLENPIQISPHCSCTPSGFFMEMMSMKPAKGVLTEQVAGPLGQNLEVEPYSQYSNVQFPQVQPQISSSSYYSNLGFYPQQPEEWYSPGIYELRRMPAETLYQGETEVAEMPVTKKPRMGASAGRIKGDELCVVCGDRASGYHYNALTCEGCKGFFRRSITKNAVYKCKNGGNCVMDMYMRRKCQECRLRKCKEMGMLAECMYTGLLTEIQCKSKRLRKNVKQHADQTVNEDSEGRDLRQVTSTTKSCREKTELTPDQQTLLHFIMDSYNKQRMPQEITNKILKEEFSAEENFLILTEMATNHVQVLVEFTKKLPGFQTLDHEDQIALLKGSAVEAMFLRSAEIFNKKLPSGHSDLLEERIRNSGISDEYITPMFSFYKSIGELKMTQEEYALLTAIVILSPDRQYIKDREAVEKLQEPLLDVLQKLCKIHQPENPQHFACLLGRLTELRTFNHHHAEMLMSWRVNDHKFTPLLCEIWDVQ

[1] = target: T2, Bile acid receptor (Homo sapiens) (UniProt Q96RI1); assay: Agonist activity at FXR in human HepG2 cells assessed as induction of SHP mrNA expression at 0.3 uM by quantitative PCR method; type: cell-based
T2 sequence (whole entry): T1 sequence (Q96RI1 whole entry)
Outline: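 HepG2 cells were seeded at 2 × 10⁶ per well. After 24 h they were switched to MEM with 1% charcoal-stripped FCS, and 24 h later dosed with compound (0.1, 0.3, 1, 3, 10 μM; 0.1% DMSO final) for 24 h. Total RNA was reverse transcribed and analysed by qPCR, GAPDH-normalized, ΔΔCt method. Samples were run in duplicate in ≥4 independent experiments.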

[2] = target: T3, Peroxisome proliferator-activated receptor alpha (Homo sapiens, UniProt Q07869); assay: Activity at GAL4-tagged PPARalpha (unknown origin) expressed in COS7 cells assessed as receptor transactivation by luciferase reporter gene assay; type: cell-based, COS-7
T3 sequence (Q07869 whole entry): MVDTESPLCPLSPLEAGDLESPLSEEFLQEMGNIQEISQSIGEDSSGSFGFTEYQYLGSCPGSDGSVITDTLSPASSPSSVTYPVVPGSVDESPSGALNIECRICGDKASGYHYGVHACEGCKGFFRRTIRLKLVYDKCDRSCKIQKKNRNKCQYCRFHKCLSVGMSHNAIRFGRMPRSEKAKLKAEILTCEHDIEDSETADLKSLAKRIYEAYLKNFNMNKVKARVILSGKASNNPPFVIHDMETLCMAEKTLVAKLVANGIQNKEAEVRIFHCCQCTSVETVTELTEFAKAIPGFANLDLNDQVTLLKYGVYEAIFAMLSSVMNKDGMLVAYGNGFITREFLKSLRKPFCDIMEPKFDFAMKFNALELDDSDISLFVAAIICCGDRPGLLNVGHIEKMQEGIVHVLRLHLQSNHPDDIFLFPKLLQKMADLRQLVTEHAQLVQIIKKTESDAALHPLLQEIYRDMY
Outline: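 Each PPAR subtype was tested as a Gal4 fusion carrying the human hinge region and LBD (cDNA from human monocytes) in transiently transfected COS-7 cells (Lipofectamine LTX), with a pFR-Luc reporter and pRL-SV40 for normalization. Compound in 0.1% DMSO was added 5 h post-transfection and incubated overnight. Firefly/renilla RLU was scaled to 1 μM GW7647 (α), L165,041 (δ) or pioglitazone (γ).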

COc1ccc(C(=O)Nc2cccc(C(=O)O)c2)c(NC(=O)c2ccc(C(C)(C)C)cc2)c1
EC50 (Bile acid receptor): 8 nM
Activity [1]: 247%
EC50 [2]: > 10000 nM
